A selection: hits, their analogues and other compounds. The true share with any hit is near 3.1%.
KCNK3 block: human KCNK3 channel inhibition, primary screen; 340,000 compounds, 0.84% hits; B-score at 10 µM; AID 602410; CHO-KCNK3 thallium flux, FluxOR fluorescence; stronger effect = lower value;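 active means B-score under library mean minus 4 SD, starting fluorescence ratio at most library mean plus 5 SD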;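 further: more negative B-score means stronger inhibition of thallium flux through KCNK3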
Target sequence (O14649 whole entry, looked up): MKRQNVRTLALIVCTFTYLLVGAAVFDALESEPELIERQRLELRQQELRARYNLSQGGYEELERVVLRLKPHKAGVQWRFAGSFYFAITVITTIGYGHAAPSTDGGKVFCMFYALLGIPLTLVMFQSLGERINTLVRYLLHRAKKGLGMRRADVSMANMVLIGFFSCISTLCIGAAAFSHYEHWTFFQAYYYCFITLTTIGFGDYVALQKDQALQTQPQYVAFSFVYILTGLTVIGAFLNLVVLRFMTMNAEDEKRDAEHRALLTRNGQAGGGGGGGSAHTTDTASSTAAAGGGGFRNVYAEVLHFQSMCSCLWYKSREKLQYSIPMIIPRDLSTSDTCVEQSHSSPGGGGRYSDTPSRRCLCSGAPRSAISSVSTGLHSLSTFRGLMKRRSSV
KCNQ1 block: inhibitors of human KCNQ1 potassium channel; B-score at 10 µM; CHO-K1 KCNQ1, FluxOR thallium flux fluorescence; stronger effect = higher value; 310,000 compounds, 1.3% hits; P51787;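 active means compounds whose thallium flux B-score, printed positive for inhibition, exceeds three library SD while starting fluorescence stays within three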;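 further: channel opened by potassium depolarization with thallium stimulus after 20 min compound exposure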
KCNQ1 act: potentiates or activates the human KCNQ1 potassium channel; P51787; CHO-K1 KCNQ1, thallium flux FluxOR fluorescence; stronger effect = higher value; B-score at 10 µM; 310,000 compounds, 0.35% hits;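 active means fluorescence ratio B-score, a plate-corrected score, at least three library SD, with initial intensity B-score within 5 SD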
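assay system = KCNQ1-transfected CHO-K1 cells | medium = assay buffer with matched DMSO | probe or stimulus = depolarizing K+/Tl+ stimulus, K2SO4 and Tl2SO4 each 12.5 mM in 5x stock | dosing = single dose | incubation = dye 90 min, compound 20 min, room temperature | detection = kinetic FluxOR fluorescence, 10 s baseline plus 110 s post-stimulus | evaluation = ratio B score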
hERG protect: hERG (human) protection from proarrhythmic block | Q12809 | CHO-hERG, FluxOR thallium flux, dofetilide IC70 present | activation (rescue from dofetilide block), less the hit threshold, % at 10 µM | 310,000 compounds, 0.51% hits;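 active means activation above the mean of controls blocked by dofetilide plus 5 SD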;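 further: thallium influx through hERG after potassium depolarization seen as dye fluorescence rise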
KCNK9 block: human KCNK9 channel inhibition; HEK293 KCNK9, FluxOR thallium flux fluorescence; stronger effect = lower value; B-score at 10 µM; 310,000 compounds, 1.2% hits; AID 488922;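 active means ratio B-score over 3 SD below the library mean, with starting fluorescence within 5 SD of its mean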;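 further: negative B-score means less thallium flux so channel inhibition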
Starred values were filed as active, the others as inactive; i = inactive; nt = no result shown.

SMILES	KCNK3 block	KCNQ1 block	KCNQ1 act	hERG protect	KCNK9 block
CC1CC(=O)N(CCc2ccccc2)C(=O)C1	i	nt	nt	nt	nt
CCSc1nnc(N2C(=O)c3ccc(C(=O)c4ccc(C(=O)O)cc4)cc3C2=O)s1	i	i	i	-6	i
CC(=O)Nc1ccc(NC(=O)CSc2ccc3nnc(-c4cccnc4)n3n2)cc1	i	i	i	-10	i
O=C(N/N=C/c1ccc(N2CCOCC2)s1)c1ccccc1Cl	i	i	i	-11	i
CCOC(=O)c1sc(NC(=O)c2c(C)nn(Cc3ccccc3)c2C)cc1C	-11.2*	nt	nt	nt	nt
COc1ccc(-n2c(C(C)(C)C)csc2=Nc2c(C)n(C)n(-c3ccccc3)c2=O)cc1	i	i	i	-4	i
CC(C)(C)[C@H]1CCC(=O)N([C@H](CSc2ccccc2)Cc2ccccc2)CC1	i	i	i	-9	-6.8*
C=CCOc1ccc(/C(O)=C2/C(=O)C(=O)N(CCCn3ccnc3)C2c2ccco2)cc1 (stereo not drawn)	i	i	i	-8	i
Cc1ccc(Oc2c(C=O)c3ccccc3n2C)cc1	i	nt	nt	nt	nt
O=C(CNC(=O)c1ccccc1F)N/N=C/c1cc(Br)ccc1OCc1ccccc1	i	i	i	-15	-6.6*
CC1CC(C)CN(c2ncc3c(n2)CC(c2ccc(Cl)cc2)CC3=O)C1 (stereo not drawn)	i	6*	i	-10	i
Cc1cccc(N=Nc2c(C)c(C#N)c(O)[nH]c2=O)c1	i	i	i	-10	i
FC(F)(F)c1ccc(Cl)c(N/N=C/c2ccc(N3CCOCC3)s2)c1	i	i	i	-1	-6.9*
COc1cc(OC)cc(C(=O)NC2CC(C)(C)NC(C)(C)C2)c1	i	i	i	-1	i
CN(C(=O)c1cnccn1)c1nnc(-c2cnccn2)s1	i	i	i	10.1*	i
CC[C@H](C)/C=C(C)/C=C/C(=O)Cc1cc(O)c(C)c(O)c1C=O	-10*	11*	i	-14	i
Cc1ccc(C(=O)NNC(=S)Nc2cccc(Cl)c2Cl)cc1[N+](=O)[O-]	i	9*	i	-10	i
CCCC1=Nc2cc(C(=O)N3CCN(c4ccccn4)CC3)ccc2Sc2ccc(C)cc21	i	7*	i	-19	i
O=C1c2cccnc2C(=O)N1Cc1ccc(S(=O)(=O)N2CCOc3ccccc32)cc1	i	i	i	-3	i
CN(C)C(=O)c1cc(C(=O)c2ccc(C(F)(F)F)cc2)c[nH]1	i	i	i	-2	i
CC(C)(C)[C@@H]1CCC(=O)N(CC[C@H](Sc2ccccc2)c2ccccc2)CC1	i	6*	i	-4	i
CCOC(=O)c1nc(Nc2ccc(Nc3ccccc3)cc2)c2ccccc2n1	i	i	i	-16	-7.6*
CC(=O)c1cnc2ncnn2c1C	i	i	i	-9	i
CC(=O)c1cccc(NC(=S)NNC(=O)c2ccc(C)c([N+](=O)[O-])c2)c1	i	i	i	-7	i
COc1cccc(CNc2ccccc2O)c1OCc1ccccc1F	i	i	i	-5	i
SMILES	KCNK3 block	KCNQ1 block	KCNQ1 act	hERG protect	KCNK9 block
CCC(=O)c1ccc(OCC(=O)OC(C)C(=O)N2CCc3ccccc32)cc1 (stereo not drawn)	i	i	i	-15	i
COCCn1cnc2c1c(=O)n(CC(=O)NC(=O)NC(C)(C)C)c(=O)n2Cc1ccccc1	i	i	i	-6	i
C/C(=C\C(=O)c1ccncc1)Nc1ccccc1O	i	i	i	5.7*	i
N=c1ncn(Cc2ccccc2)c2nc(SCCOc3ccccc3)[nH]c12	i	i	9*	-5	i
CCN(CC)C(=O)CSc1ncnc2c1nnn2-c1ccc(OC)cc1	i	i	i	-10	i
Cc1ccc(C(=O)NCCSC(C)(C)C)cc1[N+](=O)[O-]	i	i	i	-8	i
Nc1ccc(C(=O)NCCCSc2ccccc2)cc1[N+](=O)[O-]	i	i	i	-4	i
CO/N=C/c1cccn1-c1nccc(N(C)C)c1C#N	i	i	i	-4	i
COc1cccc(-c2nn3c(-c4cc(C)[nH]n4)nnc3s2)c1	i	i	i	5.9*	i
COC(=O)C(C)NC(=O)c1ccc(C(C)(C)C)cc1 (stereo not drawn)	i	i	i	-2	i
CCOC(=O)c1c(NC(=O)C(C)OC(=O)C2=COCCO2)sc2c1CCCC2 (stereo not drawn)	i	nt	nt	nt	nt
O=C(COc1ccccc1)NCc1nnc2c3ccccc3c(-c3ccccc3)nn12	i	i	i	-18	i
Clc1ccc(Cc2ccccc2)nn1	i	i	i	5.3*	i
Cc1nc(SCCOc2ccccc2)[nH]c(=O)c1Cc1ccccc1	i	i	i	-8	i
O=C(O)C1C(=O)NCC1c1ccccc1 (stereo not drawn)	i	i	i	-8	i
COc1ccc(NC(=O)/C(Cl)=C(/Cl)S(=O)Cc2ccccc2Cl)cn1 (stereo not drawn)	i	nt	nt	nt	nt
Cc1ccc(/C=N/NC(=O)CC2N=C(Cc3ccccc3)NNC2=O)cc1 (stereo not drawn)	i	i	i	5.2*	i
OC(COC(c1ccccc1)c1ccccc1)CN1CCCCC1 (stereo not drawn)	i	i	i	6.4*	i
CC1CC(C)CN(c2ncc3c(n2)CC(c2ccccc2Cl)CC3=O)C1 (stereo not drawn)	i	i	i	-12	i
CCc1ccc(C(C)NC(=O)C2CCCC2)cc1 (stereo not drawn)	i	i	i	4.9*	i
COc1ccc(NC(=O)C(=O)NNC(=O)C(C)Oc2ccc(Cl)cc2Cl)cc1 (stereo not drawn)	i	i	108*	34.8*	i
O=C(c1cc(C2CC2)nn1-c1ccccc1)N1CCN(c2ccccc2O)CC1	i	nt	nt	nt	nt
COc1ccc(Cl)cc1S(=O)(=O)NCc1ccncc1	i	i	i	-5	i
Cc1ccc(C(=O)NCCSCc2ccc(Cl)cc2Cl)cc1[N+](=O)[O-]	i	8*	i	-7	i
C=CCC[C@@H](Cc1ccc(F)cc1)C(=O)OC[C@H](C)NC(=O)[C@@H](CC=C)CC(=O)N[C@@H](CO)Cc1ccccc1	i	nt	nt	nt	nt
COc1ccc(NC(=O)C(=O)NNC(=O)c2ccc(Cl)cc2Cl)cc1	i	i	62*	4.7*	i
COc1ccc(CCNC(=O)COC(=O)CCC(=O)c2ccc(F)cc2)cc1OC	i	i	i	-12	i
Cc1cc(N2CCN(c3ccccc3)CC2)nc(-c2ccccc2)n1	i	i	i	-2	-7.6*

Compound activity: PubChem BioAssay, Johns Hopkins Ion Channel Center
